This passage reports Activity, inhibition and MIC results from ChEMBL document CHEMBL1144146, “Antibacterial and antiandrogen flavonoids from Sophora flavescens” (1999).

Molecules are shown by their SMILES. Values after ≈ are worked out from the molar mass of the structure shown.

A short description of test [1]: Displacement of [3H]DHT from 5-alpha-dihydrotestosterone receptor at 50 ug/mL.
Test [2] can be described thus: Inhibition of testosterone-5-alpha-reductase at 100 ug/mL.
The test system of test [3] is Staphylococcus epidermidis. The test is described as follows: Antimicrobial activity against Staphylococcus epidermidis after 48 hrs by agar plate dilution method. The class given is functional. The procedure, abridged:
(§1)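 Strains cultured at 37 °C in soybean–casein digest broth; activity determined by agar plate dilution (described alongside broth microtiter dilution), read after 48 h incubation at 37 °C.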

Test [4] is described as follows: Displacement of [3H]DHT from 5-alpha-dihydrotestosterone receptor at 200 ug/mL.
Test [5] can be described thus: Inhibition of testosterone-5-alpha-reductase at 50 ug/mL.
Test [6] can be described thus: Inhibition of testosterone-5-alpha-reductase at 200 ug/mL.
The subject of the next test is Bacillus subtilis. Briefly: Antimicrobial activity against Bacillus subtilis after 48 hrs by agar plate dilution method. The class given is functional. The procedure, abridged: as §1
The next test concerns Staphylococcus aureus. The test is described as follows: Antimicrobial activity against Staphylococcus aureus after 48 hrs by agar plate dilution method. The class given is functional. The procedure, abridged: as §1
The nature of test [7]: Displacement of [3H]DHT from 5-alpha-dihydrotestosterone receptor at 100 ug/mL.
The next test deals with Cutibacterium acnes. The test is described as follows: Antimicrobial activity against Propionibacterium acnes after 48 hrs by agar plate dilution method. The class given is functional. The procedure, abridged:
as §1

As for `C=C(C)C(CC=C(C)C)Cc1c(O)cc(O)c2c1O[C@H](c1ccc(O)cc1O)CC2=O` (some centres not stated), the Activity in test [1] turned out to be 80.3%; in test [4] it was 90.1%; in [7], 85.8%. In addition, the values for the inhibition in [2], in test [5] and in [6] were 86.4%, 51.4% and 94.2%, respectively. The minimal inhibitory concentration (MIC) was 10 µg/mL (≈ 23.6 µM) in [3], 2.5 µg/mL (≈ 5.89 µM) against Bacillus subtilis, 2.5 µg/mL (≈ 5.89 µM) against Staphylococcus aureus and 10 µg/mL (≈ 23.6 µM) against Cutibacterium acnes.
Regarding `C=C(C)C(CC=C(C)C)Cc1c(O)cc(O)c2c1O[C@H](c1ccccc1O)CC2=O` (some centres not stated), the results for the Activity in test [1], in test [4] and in [7] were 60.1%, 89.6% and 89.3%, respectively. The inhibition in test [2] was found to be 51.4%; in [5], 21.9%; in test [6], 77.3%. The MIC in test [3] turned out to be 5 µg/mL (≈ 12.2 µM); against Bacillus subtilis, 2.5 µg/mL (≈ 6.12 µM); in the test on Staphylococcus aureus it was 5 µg/mL (≈ 12.2 µM); in the test on Cutibacterium acnes it was 10 µg/mL (≈ 24.5 µM).
In the case of `C=C(C)C(CC=C(C)C)Cc1c(O)cc(OC)c2c1O[C@H](c1ccc(O)cc1OC)CC2=O` (some centres not stated), the Activity in test [1] is 73.7%; in test [4], 58.4%; in [7], 58.9%. In addition, the values for the inhibition in test [2], in [5] and in test [6] were 79.3%, 34.1% and 94.7%, respectively. The minimal inhibitory concentration (MIC) in test [3] was 10 µg/mL (≈ 22.1 µM); against Bacillus subtilis, 2.5 µg/mL (≈ 5.52 µM); in the test with Staphylococcus aureus it was 2.5 µg/mL (≈ 5.52 µM); against Cutibacterium acnes, 25 µg/mL (≈ 55.2 µM).
In the case of `C=C(C)C(CC=C(C)C)Cc1c(O)cc(OC)c2c1O[C@H](c1ccc(O)cc1O)[C@@H](O)C2=O` (some centres not stated), the Activity was found to be 60.2% in test [1], 84.2% in test [4] and 81.4% in test [7]. For the same molecule, the figures for the inhibition in test [2], in [5] and in [6] were 50.9%, 14% and 85.1%, respectively.
With `C=C(C)C(CCC(C)(C)O)Cc1c(O)cc(O)c2c1O[C@H](c1ccc(O)cc1O)CC2=O` (some centres not stated), the Activity in [1] was 43.9%; in test [4], 83%; in [7], 75.4%. The inhibition in test [2] was determined as 41.3%; in test [5], 3.5%; in [6] it was 82.2%.
On to `C=C(C)C(CCC(C)(C)O)Cc1c(O)cc(OC)c2c1O[C@H](c1ccc(O)cc1O)CC2=O` (some centres not stated), for which the Activity in test [1] worked out at 15.5%; in test [4] it was 65.8%; in [7] it was 27.9%. In addition, the values for the inhibition in [2], in test [5] and in test [6] were -0.2%, -1% and 11.9%, respectively.
Take `C=C(C)[C@H](CCC(C)(C)O)Cc1c(O)cc(O)c2c1O[C@H](c1ccccc1O)CC2=O`: the Activity in test [1] is 35%; in test [4] it was 89.2%; in test [7], 84.9%. The inhibition in [2] turned out to be 54.8%; in test [5], 3.2%; in test [6] it was 95.4%.
In the case of `CC1(C)C=Cc2c(ccc3c2OC[C@@H](c2ccc(O)cc2O)C3)O1`, the Activity stood at 63.2% in [1] and 88.2% in [7]. Besides, the inhibition in [2] was found to be 84.3%; in [5], 32.5%.
`COc1cc(C2CC(=O)c3c(O)cc(O)c(CC=C(C)C)c3O2)c(O)cc1O` (racemic) [KUSHENOL W]: the MIC with Bacillus subtilis and in the test with Staphylococcus aureus was 10 µg/mL (≈ 25.9 µM) throughout.
On to `C=C(C)C(CC=C(C)C)Cc1c(O)cc(OC)c2c1O[C@H](c1ccc(O)cc1O)CC2=O` (some centres not stated) [KURARINONE], for which the Activity came out at 61.1% in [1], 88% in test [4] and 89.2% in [7]. Moreover, the inhibition in test [2] was determined as 40.5%; in test [5] it was 0.7%; in test [6], 93.8%. The minimal inhibitory concentration (MIC) with Bacillus subtilis and against Staphylococcus aureus was 2.5 µg/mL (≈ 5.7 µM) each time.
For the molecule `CC(C)=CCC(Cc1c(O)cc(O)c2c1O[C@H](c1ccc(O)cc1O)CC2=O)C(C)CO` (some centres not stated) [KUSHENOL Q], the figures for the Activity in [1], in test [4] and in test [7] were 66.1%, 92.7% and 82.4%, respectively. Also, the inhibition in test [2] worked out at 34.8%; in [5], 0.9%; in [6] it was 88.5%. Further, the minimal inhibitory concentration (MIC) against Bacillus subtilis and with Staphylococcus aureus was 5 µg/mL (≈ 11.3 µM) each time.
For the molecule `C=C(C)C(CC=C(C)C)Cc1c(O)cc(OC)c2c1O[C@H](c1ccccc1O)CC2=O` (some centres not stated) [KUSHENOL R], the Activity in test [1] came out at 27.3%; in test [4] it was 82.4%; in test [7], 67.5%. Also, the inhibition was determined as 23.6% in test [2], 4.1% in test [5] and 73.5% in [6]. Moreover, the MIC in test [3] turned out to be 5 µg/mL (≈ 11.8 µM); against Bacillus subtilis, 2.5 µg/mL (≈ 5.92 µM); against Staphylococcus aureus it was 5 µg/mL (≈ 11.8 µM); with Cutibacterium acnes it was 10 µg/mL (≈ 23.7 µM).
Take `CC(C)=CCc1c(O)cc(O)c2c1O[C@H](c1ccccc1O)CC2=O` [KUSHENOL S]: the Activity is 37.8% in [1], 70% in test [4] and 47.7% in test [7]. Besides, the figures for the inhibition in test [2], in [5] and in [6] were 22.9%, 7.3% and 37.4%, respectively. Moreover, the minimum inhibitory concentration (MIC) in the test on Bacillus subtilis and in the test on Staphylococcus aureus was 5 µg/mL (≈ 14.7 µM) in each case.
Regarding `C=C(C)C(CC=C(C)C)Cc1c(O)cc(OC)c2c1O[C@H](c1ccc(O)cc1)CC2=O` (some centres not stated) [KUSHENOL U], the Activity in [1] was found to be 52.6%; in [4] it was 96.9%; in test [7], 85.1%. Also, the values for the inhibition in test [2], in test [5] and in test [6] were 50.3%, 7.4% and 84.4%, respectively. For the same molecule, the MIC (in [3]; in the test on Bacillus subtilis; against Staphylococcus aureus; against Cutibacterium acnes) was 10 µg/mL (≈ 23.7 µM) each time.
On to `COc1cc([C@@H]2CC(=O)c3c(cc(O)c(CC=C(C)C)c3O)O2)c(O)cc1O` [KUSHENOL V], for which the minimal inhibitory concentration (MIC) in the test with Bacillus subtilis and in the test with Staphylococcus aureus was 10 µg/mL (≈ 25.9 µM) each time.
For the molecule `C=C(C)C(CC=C(C)C)Cc1c(O)cc(O)c2c1O[C@H](c1ccc(O)cc1O)[C@@H](O)C2=O` (some centres not stated) [KUSHENOL X], the Activity in test [1] amounted to 68.9%; in test [4], 88.6%; in test [7], 90.5%. Also, the inhibition in test [2] came to 84.5%; in [5] it was 30.9%; in test [6], 96.4%. The MIC against Bacillus subtilis and against Staphylococcus aureus was 10 µg/mL (≈ 22.7 µM) throughout.
For `CC(C)=CCc1c(O)cc(O)c2c1O[C@H](c1ccc(O)cc1O)CC2=O` [LEACHIANONE G], the Activity in test [1] was found to be 74.2%; in test [4], 94.5%; in test [7], 84.8%. In addition, the results for the inhibition in test [2], in [5] and in [6] were 80.5%, 25.3% and 89.9%, respectively. Besides, the minimal inhibitory concentration (MIC) against Bacillus subtilis worked out at 2.5 µg/mL (≈ 7.02 µM); with Staphylococcus aureus, 5 µg/mL (≈ 14 µM).
